In ChEMBL document CHEMBL4715736, “Identification of anticancer agents based on the thieno[2,3-b]pyridine and 1H-pyrazole molecular scaffolds” (2016):

Key:
Assay type in all cases: functional
NCI-H23 = assay: Growth inhibition of human NCI-H23 cells assessed as cell growth at 0.01 uM incubated for 48 hrs by sulforhodamine B assay relative to control; details: read-out: Activity
T47D = assay: Growth inhibition of human T47D cells assessed as cell growth at 0.01 uM incubated for 48 hrs by sulforhodamine B assay relative to control; details: read-out: Activity
HCC 2998 [1] = assay: Growth inhibition of human HCC 2998 cells assessed as cell growth at 0.1 uM incubated for 48 hrs by sulforhodamine B assay relative to control; details: read-out: Activity
How it was run: (§1)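 NCI Developmental Therapeutics Program NCI60 panel. Compounds that were active in the 10 µM one-dose screen went on to dose–response testing. Growth at each concentration is expressed relative to untreated control (100%). GI50 (concentration giving 50% of maximal inhibition of proliferation) and TGI (concentration giving total growth inhibition) were derived from the curves.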

OVCAR-3 = assay: Growth inhibition of human OVCAR-3 cells assessed as cell growth at 0.01 uM incubated for 48 hrs by sulforhodamine B assay relative to control; details: read-out: Activity
CAKI-1 = assay: Growth inhibition of human CAKI-1 cells incubated for 48 hrs by sulforhodamine B assay; details: for CC50: read-out: LC50 (the source's name); how it was run: as §1
BT-549 [2] = assay: Growth inhibition of human BT-549 cells incubated for 48 hrs by sulforhodamine B assay; details: for CC50: read-out: LC50 (the source's name); how it was run: as §1
RXF 393 = assay: Growth inhibition of human RXF 393 cells assessed as cell growth at 1 uM incubated for 48 hrs by sulforhodamine B assay relative to control; details: read-out: Activity
IGROV-1 = assay: Growth inhibition of human IGROV-1 cells assessed as cell growth at 1 uM incubated for 48 hrs by sulforhodamine B assay relative to control; details: read-out: Activity
BT-549 [3] = assay: Growth inhibition of human BT-549 cells assessed as cell growth at 0.1 uM incubated for 48 hrs by sulforhodamine B assay relative to control; details: read-out: Activity
NCI-H226 = assay: Growth inhibition of human NCI-H226 cells assessed as cell growth at 100 uM incubated for 48 hrs by sulforhodamine B assay relative to control; details: read-out: Activity
TK-10 [4] = assay: Growth inhibition of human TK-10 cells assessed as cell growth at 100 uM incubated for 48 hrs by sulforhodamine B assay relative to control; details: read-out: Activity
MDA-MB-231 = assay: Growth inhibition of human MDA-MB-231 cells assessed as cell growth at 1 uM incubated for 48 hrs by sulforhodamine B assay relative to control; details: read-out: Activity
OVCAR-8 = assay: Growth inhibition of human OVCAR-8 cells assessed as cell growth at 1 uM incubated for 48 hrs by sulforhodamine B assay relative to control; details: read-out: Activity
MOLT-4 = assay: Growth inhibition of human MOLT-4 cells assessed as cell growth at 100 uM incubated for 48 hrs by sulforhodamine B assay relative to control; details: read-out: Activity
U-251 [5] = assay: Growth inhibition of human U-251 cells assessed as cell growth at 0.1 uM incubated for 48 hrs by sulforhodamine B assay relative to control; details: read-out: Activity
LOX IMVI = assay: Growth inhibition of human LOX IMVI cells assessed as cell growth at 100 uM incubated for 48 hrs by sulforhodamine B assay relative to control; details: read-out: Activity
DU-145 = assay: Growth inhibition of human DU-145 cells assessed as cell growth at 1 uM incubated for 48 hrs by sulforhodamine B assay relative to control; details: read-out: Activity; how it was run: as §1
SW-620 [6] = assay: Growth inhibition of human SW-620 cells assessed as cell growth at 0.1 uM incubated for 48 hrs by sulforhodamine B assay relative to control; details: read-out: Activity
SF-268 = assay: Growth inhibition of human SF-268 cells assessed as cell growth at 0.1 uM incubated for 48 hrs by sulforhodamine B assay relative to control; details: read-out: Activity
SK-MEL-28 = assay: Growth inhibition of human SK-MEL-28 cells incubated for 48 hrs by sulforhodamine B assay
How it was run: (§2)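 NCI DTP 60-line human tumour panel. Dose-response curves were run only for ligands active in the initial 10 µM screen. GI50 (concentration giving 50% of maximal inhibition of proliferation) and TGI (concentration giving total growth inhibition) were derived from these curves.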

SNB-19 = assay: Growth inhibition of human SNB-19 cells assessed as cell growth at 100 uM incubated for 48 hrs by sulforhodamine B assay relative to control; details: read-out: Activity
HCT-116 [7] = assay: Growth inhibition of human HCT-116 cells assessed as cell growth at 1 uM incubated for 48 hrs by sulforhodamine B assay relative to control; details: read-out: Activity
NCI-H322M = assay: Growth inhibition of human NCI-H322M cells assessed as cell growth at 0.01 uM incubated for 48 hrs by sulforhodamine B assay relative to control; details: read-out: Activity
HCC 2998 [8] = assay: Growth inhibition of human HCC 2998 cells assessed as cell growth at 1 uM incubated for 48 hrs by sulforhodamine B assay relative to control; details: read-out: Activity; how it was run: as §1
MDA-MB-435 = assay: Growth inhibition of human MDA-MB-435 cells assessed as cell growth at 100 uM incubated for 48 hrs by sulforhodamine B assay relative to control; details: read-out: Activity
TK-10 [9] = assay: Growth inhibition of human TK-10 cells incubated for 48 hrs by sulforhodamine B assay; details: for CC50: read-out: LC50 (the source's name); how it was run: as §2
A549 = assay: Growth inhibition of human A549/ATCC cells assessed as cell growth at 100 uM incubated for 48 hrs by sulforhodamine B assay relative to control; details: read-out: Activity; how it was run: as §1
SW-620 [10] = assay: Growth inhibition of human SW-620 cells assessed as cell growth at 1 uM incubated for 48 hrs by sulforhodamine B assay relative to control; details: read-out: Activity
U-251 [11] = assay: Growth inhibition of human U-251 cells incubated for 48 hrs by sulforhodamine B assay; how it was run: as §2
SK-MEL-2 = assay: Growth inhibition of human SK-MEL-2 cells assessed as cell growth at 0.1 uM incubated for 48 hrs by sulforhodamine B assay relative to control; details: read-out: Activity
K562 = assay: Growth inhibition of human K562 cells assessed as cell growth at 100 uM incubated for 48 hrs by sulforhodamine B assay relative to control; details: read-out: Activity
HCT-116 [12] = assay: Growth inhibition of human HCT-116 cells incubated for 48 hrs by sulforhodamine B assay
How it was run: (§3)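 NCI60 panel at the NCI Developmental Therapeutics Program. Only compounds active in the 10 µM screen went to dose-response testing. GI50, the concentration giving 50% of maximal inhibition of proliferation, and TGI, the concentration giving total growth inhibition, were derived from the dose-response curves.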

Malme-3M = assay: Growth inhibition of human Malme-3M cells assessed as cell growth at 100 uM incubated for 48 hrs by sulforhodamine B assay relative to control; details: read-out: Activity
SK-MEL-5 = assay: Growth inhibition of human SK-MEL-5 cells incubated for 48 hrs by sulforhodamine B assay; how it was run: as §2
KM12 = assay: Growth inhibition of human KM12 cells incubated for 48 hrs by sulforhodamine B assay; how it was run: as §3

Structure (SMILES): Cc1cccc(NC(=O)c2sc3nc4c(cc3c2N)C(=O)CCC4)c1
- growth at 0.01 µM (NCI-H23): 99%
- growth at 0.01 µM (T47D): 79%
- growth at 0.1 µM (HCC 2998 [1]): 80%
- growth at 0.01 µM (OVCAR-3): 98%
- GI50 (CAKI-1): 0.359 µM
- TGI (CAKI-1): > 100 µM
- CC50 (CAKI-1): > 100 µM
- TGI (BT-549 [2]): ≥ 100 µM
- CC50 (BT-549 [2]): > 100 µM
- growth at 1 µM (RXF 393): -16%
- growth at 1 µM (IGROV-1): 42%
- growth at 0.1 µM (BT-549 [3]): 74%
- growth at 100 µM (NCI-H226): -15%
- growth at 100 µM (TK-10 [4]): -23%
- growth at 1 µM (MDA-MB-231): 40%
- growth at 1 µM (OVCAR-8): 47%
- growth at 100 µM (MOLT-4): 6%
- growth at 0.1 µM (U-251 [5]): 74%
- growth at 100 µM (LOX IMVI): -75%
- growth at 1 µM (DU-145): 3%
- growth at 0.1 µM (SW-620 [6]): 60%
- growth at 0.1 µM (SF-268): 93%
- GI50 (SK-MEL-28): 0.0308 µM
- LC50 (SK-MEL-28): > 100 µM
- TGI (SK-MEL-28): ≥ 100 µM
- growth at 100 µM (SNB-19): -74%
- growth at 1 µM (HCT-116 [7]): 28%
- growth at 0.01 µM (NCI-H322M): 97%
- growth at 1 µM (HCC 2998 [8]): 28%
- growth at 100 µM (MDA-MB-435): -64%
- GI50 (TK-10 [9]): > 100 µM
- TGI (TK-10 [9]): ≥ 100 µM
- CC50 (TK-10 [9]): > 100 µM
- growth at 100 µM (A549): 19%
- growth at 1 µM (SW-620 [10]): 19%
- GI50 (U-251 [11]): 0.261 µM
- LC50 (concentration killing 50% of cells) (U-251 [11]): ≥ 100 µM
- TGI (U-251 [11]): ≥ 100 µM
- growth at 0.1 µM (SK-MEL-2): 70%
- growth at 100 µM (K562): 17%
- GI50 (HCT-116 [12]): 0.28 µM
- LC50 (concentration killing 50% of cells) (HCT-116 [12]): > 100 µM
- TGI (HCT-116 [12]): > 100 µM
- growth at 100 µM (Malme-3M): -16%
- GI50 (SK-MEL-5): 0.169 µM
- LC50 (SK-MEL-5): > 100 µM
- TGI (SK-MEL-5): ≥ 100 µM
- GI50 (KM12): 0.21 µM
- LC50 (KM12): > 100 µM
- TGI (KM12): > 100 µM

Structure (SMILES): COc1cccc(NC(=O)c2sc3nc4c(cc3c2N)CN(Cc2ccccc2)CC4)c1
- growth at 0.01 µM (NCI-H23): 100%
- growth at 0.01 µM (T47D): 90%
- growth at 0.1 µM (HCC 2998 [1]): 98%
- growth at 0.01 µM (OVCAR-3): 107%
- GI50 (CAKI-1): 11.7 µM
- TGI (CAKI-1): > 100 µM
- CC50 (CAKI-1): > 100 µM
- GI50 (BT-549 [2]): 2.83 µM
- TGI (BT-549 [2]): 26.2 µM
- CC50 (BT-549 [2]): > 100 µM
- growth at 1 µM (RXF 393): 84%
- growth at 1 µM (IGROV-1): 90%
- growth at 0.1 µM (BT-549 [3]): 91%
- growth at 100 µM (NCI-H226): -29%
- growth at 100 µM (TK-10 [4]): -55%
- growth at 1 µM (MDA-MB-231): 78%
- growth at 1 µM (OVCAR-8): 90%
- growth at 100 µM (MOLT-4): 13%
- growth at 0.1 µM (U-251 [5]): 98%
- growth at 100 µM (LOX IMVI): -15%
- growth at 1 µM (DU-145): 95%
- growth at 0.1 µM (SW-620 [6]): 99%
- growth at 0.1 µM (SF-268): 100%
- GI50 (SK-MEL-28): 2.8 µM
- LC50 (SK-MEL-28): > 100 µM
- TGI (SK-MEL-28): 29.7 µM
- growth at 100 µM (SNB-19): 14%
- growth at 1 µM (HCT-116 [7]): 59%
- growth at 0.01 µM (NCI-H322M): 101%
- growth at 1 µM (HCC 2998 [8]): 86%
- growth at 100 µM (MDA-MB-435): -74%
- GI50 (TK-10 [9]): 4.82 µM
- TGI (TK-10 [9]): 21.6 µM
- CC50 (TK-10 [9]): 86.8 µM
- growth at 100 µM (A549): -8%
- growth at 1 µM (SW-620 [10]): 57%
- GI50 (U-251 [11]): 2.74 µM
- LC50 (concentration killing 50% of cells) (U-251 [11]): 88.7 µM
- TGI (U-251 [11]): 19.2 µM
- growth at 0.1 µM (SK-MEL-2): 112%
- growth at 100 µM (K562): 8%
- GI50 (HCT-116 [12]): 1.74 µM
- LC50 (concentration killing 50% of cells) (HCT-116 [12]): > 100 µM
- TGI (HCT-116 [12]): > 100 µM
- growth at 100 µM (Malme-3M): -42%
- GI50 (SK-MEL-5): 2.15 µM
- LC50 (SK-MEL-5): > 100 µM
- TGI (SK-MEL-5): 31.9 µM
- GI50 (KM12): 11.8 µM
- LC50 (KM12): > 100 µM
- TGI (KM12): 40.3 µM
